Test results as given in ChEMBL document CHEMBL1151853, “Synthesis, configurational stability and stereochemical biological evaluations of (S)- and (R)-5-hydroxythalidomides” (Bioorg Med Chem Lett, 2009).
Activity calls are given as the source filed them. The calls are words filed in the database; no cut-off is given here.

Columns and labels:
[1] = Cytotoxicity against human HS-Sultan cells assessed as cell viability at 100 ug/ml after 72 hrs by MTT assay; assay type: functional; details: read-out: Activity
[2] = test system: HUVEC; assay: Antiangiogenic activity against VEGF-induced HUVEC assessed as tube area at 100 uM after 11 days by BCIP/NBT visualization assay; assay type: functional, Homo sapiens
Outline: (§1)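 HUVECs co-cultured with fibroblasts (angiogenesis kit) grown with test drug at 30 or 100 μM plus VEGF-A 10 ng/ml for 11 days. Fixed in 70% ethanol, then mouse anti-human CD31 (1:4000, 1 h, 37 °C) and AP-conjugated goat anti-mouse IgG (1:500, 1 h, 37 °C), developed with BCIP/NBT. Mean ± S.E.M.; VEGF n = 9, VEGF + compound n = 3; Dunnett's test versus VEGF.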

[3] = test system: HUVEC; assay: Antiangiogenic activity against VEGF-induced HUVEC assessed as tube length at 100 uM after 11 days after 11 days by BCIP/NBT visualization assay; assay type: functional, cell-based; details: Homo sapiens; outline: as §1
[4] = test system: HUVEC; assay: Antiangiogenic activity against VEGF-induced HUVEC assessed as tube joint at 100 uM after 11 days after 11 days by BCIP/NBT visualization assay; assay type: functional, cell-based; details: Homo sapiens; outline: as §1
[5] = test system: HUVEC; assay: Antiangiogenic activity against VEGF-induced HUVEC assessed as tube path at 100 uM after 11 days after 11 days by BCIP/NBT visualization assay; assay type: functional, cell-based; details: Homo sapiens; outline: as §1
[6] = test system: KB; assay: Cytotoxicity against human KB cells assessed as cell viability at 100 ug/ml after 72 hrs by MTT assay; assay type: functional; details: read-out: Activity
[7] = test system: MCF7; assay: Cytotoxicity against human MCF7 cells assessed as cell viability at 100 ug/ml after 72 hrs by MTT assay; assay type: functional; details: MCF7, 72 h, read-out: Activity
[8] = test system: IM-9; assay: Cytotoxicity against human IM9 cells assessed as cell viability at 100 ug/ml after 72 hrs by MTT assay; assay type: functional; details: IM-9, 72 h, read-out: Activity
[9] = Stability assessed as half life at pH 6.24; assay type: physicochemical; details: buffer
[10] = Stability assessed as half life at pH 7.23; assay type: physicochemical; details: buffer
[11] = Stability assessed as half life at pH 8.78; assay type: physicochemical; details: buffer

O=C1CC[C@@H](N2C(=O)c3ccccc3C2=O)C(=O)N1
viability at 100 µg/mL [1]: 75.6%
Activity [2]: >70%
Activity [3]: inactive
Activity [4]: inactive
Activity [5]: inactive
viability at 100 µg/mL [6]: 96.9%
viability at 100 µg/mL [7]: 89.8%
viability at 100 µg/mL [8]: 87.1%

O=C1CC[C@H](N2C(=O)c3ccccc3C2=O)C(=O)N1
viability at 100 µg/mL [1]: 88.6%
half-life [9]: 27.8 h
half-life [10]: 5.1 h
half-life [11]: 2.6 h
Activity [2]: <60%
viability at 100 µg/mL [6]: 95.6%
viability at 100 µg/mL [7]: 81.3%
viability at 100 µg/mL [8]: 93.5%

O=C1CCC(N2C(=O)c3ccccc3C2=O)C(=O)N1 (racemic) [THALIDOMIDE]
viability at 100 µg/mL [1]: 85.9%
Activity [2]: <60%
Activity [3]: inactive
Activity [4]: inactive
Activity [5]: inactive
viability at 100 µg/mL [6]: 92.2%
viability at 100 µg/mL [7]: 86.5%
viability at 100 µg/mL [8]: 107%
